In paper PMC3217170 (Biochimica et biophysica acta, 2011):
One block for each compound: values may come before it.

What was measured:
[1] = tested on: PKCθ; conditions: ref [56]; cited from earlier work
[2] = tested on: PKCθ (pT538) in pancreatic acini; assay: PKCθ T538 phosphorylation in rat pancreatic acini; format: cell-based; conditions: for stimulation of PKCθ phosphorylation (pT538), secretagogues: isolated rat pancreatic acini, 5 minutes, Western blot; for stimulation of PKCθ phosphorylation (pT538), secretagogues / tmax of pT538 PKCθ phosphorylation / pT538 PKCθ phosphorylation, maximum at about 1 min / pT538 PKCθ phosphorylation at 30 min: 5 independent experiments; for tmax of pT538 PKCθ phosphorylation / pT538 PKCθ phosphorylation, maximum at about 1 min / pT538 PKCθ phosphorylation at 30 min: time course
[3] = tested on: pancreatic acini (amylase secretion); assay: Amylase release from pancreatic acini; format: cell-based, rat; conditions: 15 minutes, basal 1.7±0.2, mean±S.E., 6 experiments
Procedure, shortened: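 Rat pancreatic acini from collagenase digestion; 2 h preincubation ± 20 μM PKCθ pseudosubstrate in HEPES-buffered (pH 7.45) standard incubation solution, then 15 min with secretagogue. Medium amylase measured with Phadebas reagent and expressed as % of total cellular amylase released during incubation. Means±S.E.; paired Student's t-test.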

[4] = tested on: PKCδ; conditions: ref [60]; cited from earlier work
[5] = tested on: PKCθ / tubulin; assay: Co-IP association of PKCθ with tubulin; format: cell-based, rat
Procedure, shortened: (§1)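 Rat pancreatic acini are dispersed by collagenase and preincubated 2 hrs at 37 °C in HEPES (pH 7.45) incubation solution, then left unstimulated or given CCK (10 nM) or TPA (1 μM). Cells are lysed in CelLytic buffer with vanadate, PMSF and protease inhibitors. Lysate (750 μg/ml) is immunoprecipitated overnight at 4 °C with 4 μg anti-PKCθ plus protein G-agarose, PBS-washed, then analysed by SDS-PAGE/Western blot; ≥3 experiments.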

[6] = tested on: PKCθ / RafA; assay: Co-IP association of PKCθ with RafA; format: cell-based, rat; conditions: 2.5 min, 3 independent experiments; for association of PKCθ with RafA: CCK 10 nM or TPA 1 μM
[7] = tested on: PKCθ / RafB; assay: Co-IP association of PKCθ with RafB; format: cell-based, rat
Procedure, shortened: as §1

[8] = tested on: PKCθ / RafC; assay: Co-IP association of PKCθ with RafC; format: cell-based, rat; conditions: 2.5 min, 3 independent experiments; for association of PKCθ with RafC: CCK 10 nM or TPA 1 μM
[9] = tested on: PKCθ; assay: PKCθ translocation to membranes; format: cell-based, rat; conditions: p<0.05, mean±S.E., 5 independent experiments
Procedure, shortened: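 Acini stimulated with CCK for 1 min or TPA for 5 min, then homogenized in Tris pH 7.5 buffer with EGTA/EDTA, vanadate, PMSF and protease inhibitors. The cleared supernatant was spun at 60,000×g for 30 min at 4 °C. The membrane pellet was washed, solubilized in Triton/deoxycholate buffer, sonicated and spun at 10,000×g. Western blot used anti-PKCθ; calpain and E-cadherin served as fraction markers. Results given as % control; 5 experiments.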

[10] = tested on: PKCθ / Lyn; assay: Co-IP association of PKCθ with Lyn; format: cell-based, rat; conditions: 2.5 min, 3 independent experiments; for association of PKCθ with Lyn: CCK 10 nM or TPA 1 μM
[11] = tested on: PKCθ / p85 PI3K; assay: Co-IP association of PKCθ with p85 PI3K; format: cell-based, rat
Procedure, shortened: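 Rat acini stimulated with CCK 10 nM or TPA 1 μM, then lysed in CelLytic buffer with vanadate, PMSF and protease inhibitors. Lysate (750 μg/ml) incubated overnight at 4 °C with 4 μg antibody and protein G-agarose. Immunoprecipitates washed with PBS, then analysed by SDS-PAGE and Western blotting.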

[12] = tested on: PKCθ / 14-3-3γ; assay: Co-IP association of PKCθ with 14-3-3γ; format: cell-based, rat; conditions: CCK 10 nM or TPA 1 μM, data not shown
[13] = tested on: PKCθ / Akt; assay: Co-IP association of PKCθ with Akt; format: cell-based, rat; conditions: CCK 10 nM or TPA 1 μM, 2.5 min, 3 independent experiments
[14] = tested on: pT538 PKCθ; assay: PKCθ immunofluorescence-cytochemistry; format: cell-based, rat; conditions: TPA 1 μM or CCK 10 nM, 10 minutes; 4 independent experiments
Procedure, shortened: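 Acini left untreated or given TPA 1 μM or CCK 10 nM for 10 min, then washed, fixed, permeabilized and cytocentrifuged onto poly-L-lysine slides. Labelled overnight at 4 °C with rabbit anti-pT538 PKCθ and mouse anti-E-cadherin (1:500), detected with Alexa 488/555 secondaries, nuclei stained with DAPI. Isotype-matched primary as negative control; 4 experiments.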

[15] = tested on: PKD (pS744/748); assay: PKD phosphorylation stimulated by CCK or TPA; format: cell-based, rat; conditions: no inhibitor, p<0.05
Procedure, shortened: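 Collagenase-dispersed rat acini preincubated 3 h ± 20 μM PKCθ pseudosubstrate, then CCK (10 nM, 2.5 min) or TPA (1 μM, 5 min), and lysed. Equal protein Western-blotted for pY311 PKCδ, pS744/748 PKD, pS338 RafC or pY416 Src, with total PKCθ and α/β tubulin as loading controls. Bands quantified by densitometry in the linear range. ≥3 experiments; mean±SEM; paired t-test.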

[16] = tested on: PKCθ / Cbl; assay: Co-IP association of PKCθ with Cbl; format: cell-based, rat; conditions: CCK 10 nM or TPA 1 μM, data not shown
[17] = tested on: PKCθ / MALT-1; assay: Co-IP association of PKCθ with MALT-1; format: cell-based, rat; conditions: CCK 10 nM or TPA 1 μM, data not shown
[18] = tested on: PKCδ; conditions: pancreatic acinar cells, cited from earlier work
[19] = tested on: phospholipase D; conditions: pancreatic acinar cells; ref [67]; cited from earlier work
[20] = tested on: PI-3 kinase; conditions: pancreatic acinar cells; ref [67]; cited from earlier work
[21] = tested on: CrKII; conditions: pancreatic acinar cells; ref [66]; cited from earlier work
[22] = tested on: CCKA receptor; assay: CCKA receptor mediation of PKCθ T538 phosphorylation in pancreatic acini; format: cell-based, rat
[23] = tested on: PKCmu (PKD1); conditions: pancreatic acinar cells; no reference printed at this sentence; cited from earlier work
[24] = tested on: Lyn; conditions: pancreatic acinar cells; ref [64]; cited from earlier work
[25] = tested on: PYK2/CAKβ; conditions: pancreatic acinar cells; ref [17]; cited from earlier work
[26] = tested on: PKCθ (T538); conditions: ref [61]; cited from earlier work
[27] = tested on: PKCθ; conditions: ref [62]; cited from earlier work
[28] = tested on: CCKB receptors; assay: CCKB receptor mediation of PKCθ T538 phosphorylation in pancreatic acini; format: cell-based, rat; conditions: 1 min, isolated acini, Western blot

Compound: insulin: known pancreatic growth factor
PKCθ activation in myocytes [1]: able to increase PKCθ activation

Compound: bombesin
stimulation of PKCθ phosphorylation (pT538), secretagogues [2]: stimulated a significant increase

Amylase secretion (% total), −PKCθ inhibitor ([3]; VIP 10 nM): 3.4±0.6 % total
Compound: vasoactive intestinal peptide [VIP]
stimulation of PKCθ phosphorylation (pT538), secretagogues [2]: Neither | PKCδ activation in cortical astrocytes [4]: activates PKCδ

Compound: CCCCCCCCCCCCCC(=O)O[C@@H]1[C@@H](C)[C@@]2(O)[C@@H](C=C(CO)C[C@]3(O)C(=O)C(C)=C[C@@H]23)[C@H]2C(C)(C)[C@]12OC(C)=O [TPA, 12-O-tetradecanoylphobol-13-acetate]
tmax of pT538 PKCθ phosphorylation [2]: 1.60±0.06 min | pT538 PKCθ phosphorylation, maximum at about 1 min ([2]; mean±S.E.): 188±13 % of control | pT538 PKCθ phosphorylation at 30 min ([2]; mean±S.E.): 171±23 % of control | association of PKCθ with tubulin [5]: but not an association with p85 PI3K, PKD1, RafB, Bcl-10, Cbl, MALT-1, tubulin | association of PKCθ with RafA [6]: increase in the association | association of PKCθ with RafB [7]: but not an association with p85 PI3K, PKD1, RafB | association of PKCθ with RafC [8]: increase in the association | membrane associated PKCθ ([9]; TPA, 5 min incubation): 189±59 % of control | association of PKCθ with Lyn [10]: increase in the association | association of PKCθ with p85 PI3K [11]: but not an association with p85 PI3K | association of PKCθ with 14-3-3γ [12]: but not with MALT-1, Bcl-10, 14-3-3γ or Cbl | association of PKCθ with Akt [13]: increase in the association | phosphoT538 PKCθ in the membrane (immunofluorescence) [14]: increased in the membrane in both cases (Panel B and C, Fig. 6, respectively), with the increase caused by TPA more prominent | phosphorylation of PKD stimulated by TPA ([15]; TPA 1 μM, 5 min): 19.1±3.0 folds over control | association of PKCθ with Cbl [16]: but not with MALT-1, Bcl-10, 14-3-3γ or Cbl | association of PKCθ with MALT-1 [17]: but not with MALT-1, Bcl-10, 14-3-3γ or Cbl

EC50 ([2]; read-out: half-maximal effect (EC50), T538 PKCθ phosphorylation, dose-response, 1 minute, 4–5 independent experiments, GraphPad 5.0): 0.174 ± 0.008 nM | Amylase secretion (% total), −PKCθ inhibitor ([3]; CCK 0.03 nM): 5.1±0.8 % total | Amylase secretion (% total), −PKCθ inhibitor ([3]; CCK 0.1 nM): 7.1±0.6 % total | Amylase secretion (% total), −PKCθ inhibitor ([3]; CCK 100 nM): 4.5±0.4 % total | CCK stimulation of PKCθ activation mediated by the high affinity state CCKA receptor ([22]; from CCK-JMV versus CCK maximal effect): 30%
Compound: COOH-terminal octapeptide of cholecystokinin [CCK]
maximal stimulation of T538 phosphorylation of PKCθ ([2]; 10 nM, 1 minute, 4–5 independent experiments, mean±S.E.): 239±25 % of control | concentration of maximal effect, T538 PKCθ phosphorylation ([2]; dose-response, 1 minute): 10 nM | stimulation of PKCθ phosphorylation (pT538), secretagogues [2]: stimulated a significant increase | lowest concentration with detectable T538 PKCθ phosphorylation ([2]; pancreatic acinar cells): 0.1 nM | tmax of pT538 PKCθ phosphorylation [2]: 0.78±0.08 min | pT538 PKCθ phosphorylation, maximum at about 1 min ([2]; mean±S.E.): 197±19 % of control | pT538 PKCθ phosphorylation at 30 min ([2]; mean±S.E.): 145±11 % of control | association of PKCθ with tubulin [5]: but not an association with p85 PI3K, PKD1, RafB, Bcl-10, Cbl, MALT-1, tubulin | CCK concentration required to fully activate PKCδ ([18]; no reference printed at this sentence): 100 nM | CCKA receptor state mediating PKCδ activation ([18]; ref [14]): mediated only through activation of the low affinity CCKA receptor state | association of PKCθ with RafA [6]: increase in the association | direct association of PKCθ with RafA at low CCK concentration or with CCK-JMV ([6]; CCK 0.1–1–10 nM or CCK-JMV): observed also at low CCK concentration | association of PKCθ with RafB [7]: but not an association with p85 PI3K, PKD1, RafB | association of PKCθ with RafC [8]: increase in the association | direct association of PKCθ with RafC at low CCK concentration or with CCK-JMV ([8]; CCK 0.1–1–10 nM or CCK-JMV): observed also at low CCK concentration | membrane associated PKCθ ([9]; CCK, 1 min incubation): 216±34 % of control | CCKA receptor state mediating phospholipase D activation [19]: mediated entirely by the activation of the high affinity receptor state | association of PKCθ with Lyn [10]: increase in the association | direct association of PKCθ with Lyn at low CCK concentration or with CCK-JMV ([10]; CCK 0.1–1–10 nM or CCK-JMV): observed also at low CCK concentration | association of PKCθ with p85 PI3K [11]: but not an association with p85 PI3K | CCKA receptor state mediating PI-3 kinase activation [20]: mediated entirely by the activation of the high affinity receptor state | association of PKCθ with 14-3-3γ [12]: but not with MALT-1, Bcl-10, 14-3-3γ or Cbl | CCKA receptor state mediating CrKII phosphorylation [21]: mediated only through activation of the low affinity CCKA receptor state | CCK concentration for maximal PKCmu (PKD1) activation [23]: 10 nM | share of Lyn activation due to high affinity CCKA receptor state [24]: 60% | association of PKCθ with Akt [13]: increase in the association | phosphoT538 PKCθ in the membrane (immunofluorescence) [14]: increased in the membrane | phosphorylation of PKD stimulated by CCK ([15]; CCK 10 nM, 2.5 min): 19.4±3.69 folds over control | association of PKCθ with Cbl [16]: but not with MALT-1, Bcl-10, 14-3-3γ or Cbl | share of maximal PYK2/CAKβ activation due to high affinity CCKA receptor state [25]: 20% | association of PKCθ with MALT-1 [17]: but not with MALT-1, Bcl-10, 14-3-3γ or Cbl

inhibition of CCK-stimulated PKCθ phosphorylation, CCKA receptor antagonists ([22]; preincubated 5 min, then CCK 10 nM for 1 min): completely inhibited
Compound: O=C(O)Cn1c(C(=O)Nc2nc(-c3ccccc3Cl)cs2)cc2ccccc21 [SR27897, 1-[[2-(4-(2-chlorophenyl)-thiazol-2-yl)aminocarbonyl]indolyl]acetic acid]

Compound: EGF: Epidermal growth factor
T538 PKCθ phosphorylation in A431 cells [26]: increases T538 PKCθ phosphorylation

Compound: IGF: insulin-like growth factor 1
PKCθ catalytic activity in rhabdomyosarcoma cell line [27]: increases PKCθ catalytic activity

Compound: gastrin
pT538 PKCθ phosphorylation by gastrin [28]: did not produce any increase

Compound: C[N+](C)(C)CCOC(N)=O [carbachol]
stimulation of PKCθ phosphorylation (pT538), secretagogues [2]: stimulated a significant increase | Amylase secretion (% total), −PKCθ inhibitor ([3]; Carbachol 1 μM): 6.8±0.7 % total | Amylase secretion (% total), −PKCθ inhibitor ([3]; Carbachol 1 mM): 6.2±0.7 % total

Compound: secretin: gastrointestinal hormone that causes an increase in the cAMP
stimulation of PKCθ phosphorylation (pT538), secretagogues [2]: Neither
